pKd, pKi: −log10 of the molar value. Some results are limits rather than exact numbers.

The nature of assay [1]: Binding affinity to HSP90 after 30 mins by ITC assay. The method in brief:
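Isothermal titration calorimetry at 25 °C with stirring at 1000 rpm. Ligands came from a 20 mM DMSO stock and were run in dialysis buffer with 1% DMSO. Ligand 10 µM in the cell, protein 100–200 µM in the syringe, 8–16 injections at 300 s spacing. One-site fit.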
A general note: In ITC the heat of successive injections is recorded.

Assay [2] deals with Heat shock protein HSP 90-beta (Homo sapiens, UniProt P08238). The assay is described as follows: Inhibition of fluorescently labeled VER51001 binding to full length human HSP90beta after 30 mins by fluorescence polarization assay. For orientation: In fluorescence polarisation assays a small probe gives low polarisation when free and higher when bound to something large.
Assay [3] can be described thus: Binding affinity to hexa His-tagged HSP90 (9-236 aminoacids) by SPR assay. A digest of the protocol:
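NTA chip charged with 0.5 mM Ni2+, then 100 nM His-tagged HSP90 captured to about 1500 RU. Running buffer 10 mM HEPES pH 7.4, 150 mM NaCl, EDTA, 0.05% Tween-20, 1% DMSO. Surface was reloaded for each concentration. Double-referenced sensorgrams were fitted globally to a single-step kinetic model.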
(In general: SPR reads the build-up and loss of mass on a sensor chip optically.)

In assay [4] the test system is BT-474. The assay is described as follows: Antiproliferative activity against human BT474 cells after 4 days by SRB method. Particulars: BT-474, 96 h. The format is functional.

Heat shock protein HSP 90-beta, sequence (P08238 whole entry, the tested form may be a part): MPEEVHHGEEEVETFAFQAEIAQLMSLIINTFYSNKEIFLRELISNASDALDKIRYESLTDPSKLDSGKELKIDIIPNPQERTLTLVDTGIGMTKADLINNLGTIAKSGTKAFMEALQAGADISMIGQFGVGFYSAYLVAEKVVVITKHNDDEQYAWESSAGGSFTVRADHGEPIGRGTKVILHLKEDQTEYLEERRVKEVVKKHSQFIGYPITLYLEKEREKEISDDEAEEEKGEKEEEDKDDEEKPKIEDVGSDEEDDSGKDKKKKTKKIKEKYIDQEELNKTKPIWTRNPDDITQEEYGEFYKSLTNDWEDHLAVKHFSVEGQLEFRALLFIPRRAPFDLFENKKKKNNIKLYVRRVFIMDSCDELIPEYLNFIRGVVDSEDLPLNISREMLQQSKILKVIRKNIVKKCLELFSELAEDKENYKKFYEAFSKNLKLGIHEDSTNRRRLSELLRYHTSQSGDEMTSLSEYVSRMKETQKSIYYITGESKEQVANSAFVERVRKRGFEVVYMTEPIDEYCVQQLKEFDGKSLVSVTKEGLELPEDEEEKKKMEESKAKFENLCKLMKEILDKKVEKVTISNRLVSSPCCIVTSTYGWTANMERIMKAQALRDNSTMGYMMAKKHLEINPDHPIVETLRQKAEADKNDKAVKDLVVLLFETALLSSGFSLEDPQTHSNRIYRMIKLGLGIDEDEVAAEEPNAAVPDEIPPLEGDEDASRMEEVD

A word on the pKd: it is the negative decadic logarithm of the Kd, by convention in mol/L. Low readings indicate a high Kd, high ones a low Kd. The pKi is the Ki on a negative log10 scale, so that one unit is a factor of ten. A higher pKi goes with a low Ki. Consider `CSc1nc(-c2ccc(F)cc2C)c2c(C#N)c[nH]c2n1`, for which the negative logarithm of the Kd (pKd) is 6.60 in assay [1] and 6.37 in assay [3]. In assay [2], the negative-log Ki (pKi) was 6.45.
On to `CSc1nc(-c2ccc(C#N)cc2)c2c(C#N)c[nH]c2n1`, for which, in assay [2], the pKi is 6.69. The same compound gave a pKd in assay [3] of 5.91.
For `CSc1nc(-c2ccc(C)cc2C)c2c(C#N)n[nH]c2n1`, the negative logarithm of the Ki (pKi) in assay [2] is 5.28. In addition, the pKd in assay [3] was 4.42.
For `CSc1nc(-c2ccc(C)cc2C)c2c(Br)c[nH]c2n1`, the pKi in assay [2] is less than 3.70. Further, the negative logarithm of the Kd (pKd) in assay [3] is less than 4.70.
Turning to `CSc1nc(-c2ccc(C)cc2C)c2c(C)c[nH]c2n1`, the pKi in assay [2] is less than 3.70. Also, the negative logarithm of the Kd (pKd) in assay [3] was 4.71.
Turning to `CSc1nc(-c2ccc(C)cc2C)c2c(C(F)(F)F)c[nH]c2n1`, in assay [2], the pKi is 5.58. Further, the negative-log Kd (pKd) in assay [3] is 4.26.
As to `CSc1nc(-c2ccc(C)cc2C)c2c(C3CC3)c[nH]c2n1`, in assay [2], the negative logarithm of the Ki (pKi) was less than 4.30. Besides, the pKd in assay [3] was less than 4.00.
`CSc1nc(-c2ccc(F)cc2C)c2c(C(N)=O)c[nH]c2n1`: the pKi in assay [2] was less than 3.70. In assay [3], the negative logarithm of the Kd (pKd) is less than 4.00.
For the compound `Cc1ccc(-c2ncnc3[nH]cc(C#N)c23)c(C)c1`, the pKd in assay [1] is 5.79; in assay [3], 5.73. The pKi in assay [2] is 5.55.
Take `COc1nc(-c2ccc(F)cc2C)c2c(C#N)c[nH]c2n1`: the figures for the negative-log Kd (pKd) in assay [1] and in assay [3] were 6.14 and 5.55, respectively. Also, the pKi in assay [2] is 6.20.
For `CNc1nc(-c2ccc(F)cc2C)c2c(C#N)c[nH]c2n1` the same measures were 5.43, 5.37 and 5.39.
The matching figures for `CCc1nc(-c2ccc(F)cc2C)c2c(C#N)c[nH]c2n1`: 5.74, 5.65 and 5.76.
A word on the GI50: it is the concentration that inhibits growth by half. In assay [2], `CSc1nc(-c2cc(OCCN3CCCC3)c(Cl)cc2Cl)c2c(C#N)c[nH]c2n1` showed a negative-log Ki (pKi) of 8.40. Growth in assay [4] was halved (GI50) at 0.048 µM.
For `CCN(CC)CCOc1cc(-c2nc(SC)nc3[nH]cc(C#N)c23)c(Cl)cc1Cl`, in assay [2], the pKi is 8.70. The same compound registered a concentration for 50% growth inhibition (GI50) in assay [4] of 0.031 µM.
As to `COc1cc(Cl)c(-c2nc(SC)nc3[nH]cc(C#N)c23)cc1OCCN1CC[C@H](F)C1`, the pKi in assay [2] was 8.52. Moreover, it took 0.031 µM to inhibit growth in assay [4] by half (GI50).
As for `COc1cc(Cl)c(-c2nc(SC)nc3[nH]cc(C#N)c23)cc1OCCN1CCC(F)(F)C1`, the pKi in assay [2] was 7.92. This compound also showed a GI50 in assay [4] of 0.047 µM.
For `CCN(CC)CCSc1nc(-c2cc(OC)c(Cl)cc2Cl)c2c(C#N)c[nH]c2n1` the same measures were greater than 9.00 and 0.072 µM.
On to `CCN(CC)CCSc1nc(-c2cc(OC)c(OC)cc2Cl)c2c(C#N)c[nH]c2n1`, for which the pKi in assay [2] is 8.15. The same compound gave a GI50 in assay [4] of 0.026 µM.
For the compound `CSc1nc(-c2ccc(F)cc2C)c2nc[nH]c2n1`, the figures for the pKd in assay [1] and in assay [3] were 5.56 and 5.64, respectively. In assay [2], this compound had a pKi of 4.89.
`CSc1nc(-c2ccc(C#N)cc2)c2nc[nH]c2n1`: the pKi in assay [2] was 4.61. In addition, in assay [3], the pKd is less than 4.70.
Compound `CSc1nc(-c2ccc(C)cc2C)c2cc[nH]c2n1` gave a pKi in assay [2] of less than 3.70. In assay [3], this compound had a pKd of less than 4.00.
In assay [2], `CSc1nc(-c2ccc(F)cc2C)c2cc[nH]c2n1` had a pKi of less than 3.70. This compound also had a pKd in assay [3] of less than 4.00.
The matching figures for `CSc1nc(-c2ccc(Cl)cc2C)c2nc[nH]c2n1`: 6.18 and less than 4.70.

These data come from ChEMBL document CHEMBL2157917, “Targeting conserved water molecules: design of 4-aryl-5-cyanopyrrolo[2,3-d]pyrimidine Hsp90 inhibitors using fragment-based screening and structure-based optimization” (Bioorg Med Chem, 2012).
